In the M2OR odorant receptor database:

These molecules were tested against T1, OR8D1 (Homo sapiens) (UniProt Q8WZ84). Conditions: stereoisomer not certain.
T1 sequence (whole entry): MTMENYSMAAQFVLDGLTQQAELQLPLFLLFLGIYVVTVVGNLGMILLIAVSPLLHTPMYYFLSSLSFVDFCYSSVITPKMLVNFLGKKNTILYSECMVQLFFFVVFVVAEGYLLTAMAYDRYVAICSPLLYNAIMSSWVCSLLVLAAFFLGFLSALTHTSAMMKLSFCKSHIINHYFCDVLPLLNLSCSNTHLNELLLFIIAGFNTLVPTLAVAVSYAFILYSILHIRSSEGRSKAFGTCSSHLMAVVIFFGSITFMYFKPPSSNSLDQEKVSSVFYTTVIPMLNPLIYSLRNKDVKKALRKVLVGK
How it was run: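 Each entry records the cell line, G-protein, co-transfected protein and tags used. Methods varied with the source, often transient luciferase assays in mammalian cell lines. A receptor–molecule pair is called responsive (active) if the original authors judged its signal statistically different from baseline and non-responsive (inactive) otherwise.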

Odorant receptor agonist call, inactive:
CCC=CCCC=O, CCCCCCCCCC(=O)[O-].[H+], CC(C)c1ccc(C=O)cc1, COC(=O)C=Cc1ccccc1, CC(=O)OCCC(C)C, OCCc1ccccc1, CCCCCCCCCC(=O)OCC, CC(C)=CC1CC(C)CCO1 (configuration not stated), COc1ccc2ccc(=O)oc2c1, CCCCCCC(=O)[O-].[H+], COc1nccnc1C(C)C, CCCC1CCCC(=O)O1 (configuration not stated), O=C(O)CCc1ccccc1, CC(=O)OCCc1ccccc1, C=CCSC, Cc1ccc(O)cc1, OCC=Cc1ccccc1, CSSSC, CCCCCC=CC=CC=O, CCCSSSC, CCCCC=CC=CC=O, CC=Cc1ccc(OC)cc1, Cc1c[nH]c2ccccc12, CC(=O)O, CCC=CCC=O, CCCCC=CC=O, CCOC(C)=O, CCCCCCOC(C)=O, CCOC(=O)C(C)C, CCOC(=O)CC(C)C, C=C1CCC2(C(C)C)CC12 (configuration not stated), CCCCCCCCCO, CCCC=CC=O, C=C1CCC2CC1C2(C)C (configuration not stated), CCCCCCCCC=CC=O, CCCCCC=O, C=CC(=C)CCC=C(C)C
